Experimental findings from ChEMBL document CHEMBL1156199, “Synthesis of new acridone derivatives, inhibitors of NS3 helicase, which efficiently and specifically inhibit subgenomic HCV replication” (J Med Chem, 2010) are described below.

The source made the active and inactive calls. The calls are words filed in the database; no cut-off is given here.

Series [1] deals with Hepatitis C virus. Briefly: Antiviral activity against HCV 1b infected in human HuH7 cells assessed as inhibition of viral RNA replication at 10 uM after 4 days by replicon assay. As to conditions: genotype 1b, Huh-7, 168 h, in the assay text read “after 7 days” for “after 4 days”. It is filed as functional, Hepacivirus hominis. In a few lines: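 Huh-7 cells with genotype 1b subgenomic replicon seeded at 4 × 10⁵ per dish in DMEM, grown 7 days with 0, 1, 10 or 100 μM compound; 5 μg total RNA reverse transcribed (3UTR, oligo(dT)15, random hexamer primers), equal cDNA used for real-time PCR (45 cycles, 56 °C annealing) to quantify replicon RNA.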
For orientation: Replicon systems follow genome replication, usually without infectious particles.

Series [2] can be described thus: Therapeutic index, ratio of CC50 for human HuH7 cells to EC50 for HCV 1b. The format is cell-based, Huh-7. As to conditions: read-out: Ratio CC50/EC50. The essentials:
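Therapeutic index calculated as CC50 (XTT, replicon-bearing Huh-7 cells) divided by EC50 (luminescence replicon assay, genotype 1b).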

Series [3] has as its system Hepatitis C virus. Briefly: Antiviral activity against HCV 1b infected in human HuH7 cells assessed as inhibition of viral RNA replication after 4 days by replicon assay. It is filed as functional, organism-based, Hepacivirus hominis. Conditions: genotype 1b, Huh-7, 96 h. In a few lines: (§1)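 Huh-7 cells carrying genotype 1b subgenomic replicon; compounds in DMSO tested from 1 to 200 μM or 1 μM to 1 mM depending on solubility; luminescence-based replicon RNA amplification assay; EC50 = concentration reducing luminescence by 50%.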

The nature of series [4]: Inhibition of HCV 3a NS3 helicase by fluorimetry. The arrangement: species or system Hepatitis C virus subtype 3a. The essentials:
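Fluorometric helicase unwinding assay with a dsDNA substrate at 37 °C; NS3 helicase domain (genotype […], from patient-derived RNA) expressed in baculovirus and purified from insect cells, used at 50 nM; IC50 = concentration reducing helicase activity by 50%, relative to DMSO control.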

The nature of series [5]: Cytotoxicity against human HuH7 cells after3 days by XTT assay. A general note: Formazan colour is commonly taken as a measure of viable cells.
Series [6] relates to Hepatitis C virus. Briefly: Antiviral activity against HCV 1b infected in mutant human HuH7 cells assessed as inhibition of viral RNA replication after 4 days by replicon assay. Conditions: genotype 1b, Huh-7, 96 h. It is filed as functional, organism-based, Hepacivirus hominis.
Series [7] has as its system NS3 helicase (Hepatitis C virus genotype 1a). The experiment in a line: Inhibition of HCV 1a NS3 helicase by fluorimetry.
A short description of series [8]: Inhibition of HCV NS3 helicase in presence of 1.5 mM ATP. The arrangement: species or system Hepacivirus hominis.
A short description of series [9]: Inhibition of HCV NS3 helicase in presence of 2.5 mM ATP. More on the design: species or system Hepacivirus hominis.
Series [10] can be described thus: Inhibition of HCV NS3 helicase in presence of 0.5 mM ATP. More on the design: species or system Hepacivirus hominis.
Series [11] deals with Nucleic Acid. The experiment in a line: Binding affinity to HCV dsRNA assessed as inhibition of ethidium bromide RNA intercalation by gel migration retardation assay. It is filed as nucleic-acid assay. As to conditions: Hepacivirus hominis. The essentials: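 dsRNA gel migration retardation assay: compound incubated with dsRNA, ethidium bromide staining; intercalation read as partial or total disappearance of the dsRNA band; DMSO and epidoxorubicin controls.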

For series [12], the system named is Hepatitis C virus. Briefly: Antiviral activity against HCV 1b infected in human HuH7 cells assessed as inhibition of viral RNA replication at 2.7 uM after 4 days by replicon assay. It is filed as functional, Hepacivirus hominis. As to conditions: genotype 1b, Huh-7, 96 h. In a few lines:
as §1

Series [13] has as its system Nucleic Acid. Briefly: Binding affinity to […] assessed as inhibition of ethidium bromide DNA intercalation by gel migration retardation assay. It is filed as nucleic-acid assay. Conditions: Hepacivirus hominis. In a few lines:
(§2)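 dsNA gel migration retardation assay on dsDNA: compound (100 or 500 μM) incubated with dsDNA, ethidium bromide staining; intercalation read as partial or total loss of the dsDNA band; DMSO as negative and epidoxorubicin as positive control.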

The subject of series [14] is Nucleic Acid. The experiment in a line: Binding affinity to […] assessed as inhibition of ethidium bromide DNA intercalation at 100 uM by gel migration retardation assay. It is filed as nucleic-acid assay. Conditions: Hepacivirus hominis. In a few lines: as §2
In series [15] the test system is Hepatitis C virus. Briefly: Antiviral activity against HCV 1b infected in human HuH7 cells assessed as inhibition of viral RNA replication at 5.8 uM after 4 days by replicon assay. It is filed as functional, Hepacivirus hominis. Conditions: genotype 1b, Huh-7, 96 h. In a few lines: as §1

The term inhibition denotes the share of the control response that was lost under treatment. The term EC50 denotes the concentration at which the effect is half-maximal. As a reminder, the IC50 is the concentration that inhibits the measured activity by half. By CC50 is commonly meant the concentration that lowers cell viability or growth by half. Low values mean harm at low concentration, high ones better tolerance by the cells. For `COc1cccc2c(=O)c3cc(F)cc(C(=O)Nc4cccnc4)c3[nH]c12`, the inhibition at 10 µM with Hepatitis C virus [1] came to 85%. Moreover, the selectivity ratio in [2] is greater than 1000. Moreover, the EC50 in the series on Hepatitis C virus [3] turned out to be 0.98 µM; in the series on Hepatitis C virus [6] it was 251 µM. In addition, the 50% inhibitory concentration (IC50) was 7.3 µM in series [4]; 8.6 µM in series [7]; 8.6 µM in series [8]; 9.9 µM in series [9]; 10.9 µM in series [10]. Moreover, in series [5], the CC50 at 72 h was greater than 1000 µM.
In the case of `COc1cc(NC(=O)c2cccc3c(=O)c4cccc(OC)c4[nH]c23)cc(OC)c1OC`, the selectivity ratio in series [2] was greater than 2.5. In the series with Hepatitis C virus [3], the 50% effective concentration (EC50) amounted to 203 µM. For the same molecule, in [5], the CC50 at 72 h was greater than 500 µM. Moreover, the IC50 in [7] is 751 µM.
As for `COc1cccc2c(=O)c3cc(Cl)cc(C(=O)Nc4cc(Cl)ccn4)c3[nH]c12`, the concentration for a half-maximal effect (EC50) in the series on Hepatitis C virus [3] is greater than 100 µM. The molecule further came in with a CC50 at 72 h in series [5] greater than 100 µM. The IC50 in series [7] worked out at 1.5 µM; in [8], 1.5 µM; in series [9] it was 1.1 µM; in series [10], 1.1 µM.
Regarding `O=C(Nc1ccncc1)c1cccc2c(=O)c3cccc(OCc4ccccc4)c3[nH]c12`, in the series on Hepatitis C virus [3], the concentration giving a half-maximal response (EC50) is greater than 100 µM. Moreover, the cytotoxic concentration (CC50) at 72 h in series [5] is greater than 100 µM. This molecule gave an IC50 in [7] of 8 µM.
Turning to `[N-]=[N+]=N[C@]1(CO)O[C@@H](n2ccc(N)nc2=O)[C@H](O)[C@@H]1O` [4'-AZIDOCYTIDINE], the selectivity ratio in series [2] was greater than 143. Also, the CC50 at 72 h in series [5] was greater than 200 µM.
Turning to `COc1cccc2c(=O)c3cc(Cl)cc(C(=O)Nc4cccnc4)c3[nH]c12`, in series [2], the selectivity ratio turned out to be 20.1. Moreover, the EC50 in the series on Hepatitis C virus [3] was 0.96 µM. The cytotoxic concentration (CC50) at 72 h in series [5] came out at 19.3 µM. In series [7], this molecule had an IC50 of 54.6 µM.
On to `COc1cccc2c(=O)c3cc(Cl)cc(C(=O)Nc4ccccn4)c3[nH]c12`, for which the selectivity ratio in series [2] turned out to be 3.2. Further, the half-maximal effective concentration (EC50) with Hepatitis C virus [3] turned out to be 5 µM. The molecule also gave a CC50 at 72 h in series [5] of 15.8 µM. Further, the concentration for half-maximal inhibition (IC50) in series [7] was 64.7 µM. The result in the series on Nucleic Acid [11] was inactive.
As for `NC(=O)c1ncn([C@@H]2O[C@H](CO)[C@@H](O)[C@H]2O)n1` [RIBAVIRIN], the selectivity ratio in series [2] was 60.2. For the same molecule, the concentration giving a half-maximal response (EC50) in the series with Hepatitis C virus [3] was found to be 17.6 µM. The molecule further gave a cytotoxic concentration (CC50) at 72 h in series [5] of 1060 µM.
The molecule `COc1cccc2c(=O)c3cc(F)cc(C(=O)Nc4ccccn4)c3[nH]c12` came in with a CC50 at 72 h in series [5] greater than 100 µM. The concentration for half-maximal inhibition (IC50) in series [7] was 4.7 µM; in [8], 4.7 µM; in series [9] it was 5.1 µM; in series [10], 6.5 µM. The inhibition at 2.7 µM in the series on Hepatitis C virus [12] was 30%.
`COc1cccc2c(=O)c3cccc(C(=O)Nc4cccnc4)c3[nH]c12`: in series [2], the selectivity ratio was greater than 28. In addition, in the series on Hepatitis C virus [3], the concentration giving a half-maximal response (EC50) was found to be 3.5 µM. Moreover, in series [5], the 50% cytotoxic concentration (CC50) at 72 h was greater than 100 µM. The IC50 in [7] was determined as 20.6 µM. Besides, the outcome with Nucleic Acid [13] and in the series with Nucleic Acid [14] was Active.
As to `COc1cccc2c(=O)c3cc(F)cc(C(=O)Nc4cc(Cl)ccn4)c3[nH]c12`, the EC50 in the series on Hepatitis C virus [3] is greater than 100 µM. Besides, the half-maximal cytotoxic concentration (CC50) at 72 h in [5] is greater than 100 µM. Moreover, the IC50 in [7] was 46.3 µM.
With `COc1cccc2c(=O)c3cccc(C(=O)Nc4cc(Cl)ccn4)c3[nH]c12`, the CC50 at 72 h in [5] stood at 171 µM. In addition, the midpoint of inhibition in series [7], the IC50, lay at 35.8 µM. The inhibition at 5.8 µM with Hepatitis C virus [15] stood at 30%.
With `COc1cccc2c(=O)c3cccc(C(=O)Nc4ccccn4)c3[nH]c12`, the selectivity ratio in series [2] came out at 1.1. In addition, in the series with Hepatitis C virus [3], the concentration giving a half-maximal response (EC50) turned out to be 2.3 µM. In addition, the half-maximal cytotoxic concentration (CC50) at 72 h in series [5] is 2.5 µM. Also, 6.2 µM corresponded to half-maximal inhibition in series [7] (IC50). Further, the result in the series with Nucleic Acid [13] was Active.
